Calls of active or inactive are those of the source. The rule behind the calls is not given here.
What was measured:
Histone deacetylase 1 = Histone deacetylase 1 (Homo sapiens, UniProt Q13547); assay: Inhibition of recombinant full-length human C-terminal FLAG-His-tagged HDAC1 expressed in baculovirus infected Sf9 insect cells using Boc-L-Lys(Ac)-AMC as substrate preincubated for 5 mins followed by substrate addition measured after 35 mins by fluorescence assay
Histone deacetylase 2 = Histone deacetylase 2 (Homo sapiens, UniProt Q92769); assay: Inhibition of recombinant human full-length C-terminal His-tagged HDAC2 expressed in baculovirus infected Sf9 insect cells using Boc-L-Lys(Ac)-AMC as substrate preincubated for 5 mins followed by substrate addition measured after 35 mins by fluorescence assay
Chain of Histone deacetylase 2 (Q92769 whole entry, the tested form may be a part): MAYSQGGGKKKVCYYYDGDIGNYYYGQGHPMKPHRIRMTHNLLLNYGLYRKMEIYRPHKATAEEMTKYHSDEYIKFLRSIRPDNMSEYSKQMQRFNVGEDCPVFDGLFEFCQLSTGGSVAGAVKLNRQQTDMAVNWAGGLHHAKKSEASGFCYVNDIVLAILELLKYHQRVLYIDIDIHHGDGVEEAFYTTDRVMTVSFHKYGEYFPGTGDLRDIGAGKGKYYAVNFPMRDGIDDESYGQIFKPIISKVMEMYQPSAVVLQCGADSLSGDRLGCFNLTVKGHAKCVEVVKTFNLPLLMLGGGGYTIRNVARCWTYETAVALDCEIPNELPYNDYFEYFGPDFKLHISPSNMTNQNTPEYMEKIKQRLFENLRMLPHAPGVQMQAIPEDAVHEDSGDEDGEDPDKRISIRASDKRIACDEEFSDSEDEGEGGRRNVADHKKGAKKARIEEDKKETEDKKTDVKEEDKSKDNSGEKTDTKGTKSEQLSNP

[1] = biological target: Histone deacetylase 3/Nuclear receptor corepressor 2 (HDAC3/NCoR2) (Homo sapiens, UniProt O15379); assay: Inhibition of recombinant human full-length C-terminal His-tagged HDAC3 (395 to 489 residues)/human NCOR2 expressed in baculovirus infected Sf9 insect cells using Boc-L-Lys(Ac)-AMC as substrate pretreated for 5 mins followed by substrate addition measured after 35 mins by fluorescence assay
Chain of Histone deacetylase 3/Nuclear receptor corepressor 2 (HDAC3/NCoR2) (O15379 whole entry, the tested form may be a part): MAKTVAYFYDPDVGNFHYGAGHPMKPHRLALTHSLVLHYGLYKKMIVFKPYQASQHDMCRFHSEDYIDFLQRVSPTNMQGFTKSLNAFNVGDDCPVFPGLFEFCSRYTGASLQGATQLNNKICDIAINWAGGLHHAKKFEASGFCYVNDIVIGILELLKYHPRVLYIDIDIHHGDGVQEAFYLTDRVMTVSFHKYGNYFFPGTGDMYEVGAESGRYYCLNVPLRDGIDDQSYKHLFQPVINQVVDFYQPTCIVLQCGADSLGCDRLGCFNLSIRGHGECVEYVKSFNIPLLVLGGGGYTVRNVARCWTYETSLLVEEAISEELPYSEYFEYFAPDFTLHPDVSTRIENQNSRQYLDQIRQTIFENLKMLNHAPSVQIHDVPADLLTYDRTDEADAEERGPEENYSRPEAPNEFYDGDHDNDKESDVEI
Chain of Histone deacetylase 3/Nuclear receptor corepressor 2 (HDAC3/NCoR2) (Q9Y618 whole entry, further chain, the tested form may be a part): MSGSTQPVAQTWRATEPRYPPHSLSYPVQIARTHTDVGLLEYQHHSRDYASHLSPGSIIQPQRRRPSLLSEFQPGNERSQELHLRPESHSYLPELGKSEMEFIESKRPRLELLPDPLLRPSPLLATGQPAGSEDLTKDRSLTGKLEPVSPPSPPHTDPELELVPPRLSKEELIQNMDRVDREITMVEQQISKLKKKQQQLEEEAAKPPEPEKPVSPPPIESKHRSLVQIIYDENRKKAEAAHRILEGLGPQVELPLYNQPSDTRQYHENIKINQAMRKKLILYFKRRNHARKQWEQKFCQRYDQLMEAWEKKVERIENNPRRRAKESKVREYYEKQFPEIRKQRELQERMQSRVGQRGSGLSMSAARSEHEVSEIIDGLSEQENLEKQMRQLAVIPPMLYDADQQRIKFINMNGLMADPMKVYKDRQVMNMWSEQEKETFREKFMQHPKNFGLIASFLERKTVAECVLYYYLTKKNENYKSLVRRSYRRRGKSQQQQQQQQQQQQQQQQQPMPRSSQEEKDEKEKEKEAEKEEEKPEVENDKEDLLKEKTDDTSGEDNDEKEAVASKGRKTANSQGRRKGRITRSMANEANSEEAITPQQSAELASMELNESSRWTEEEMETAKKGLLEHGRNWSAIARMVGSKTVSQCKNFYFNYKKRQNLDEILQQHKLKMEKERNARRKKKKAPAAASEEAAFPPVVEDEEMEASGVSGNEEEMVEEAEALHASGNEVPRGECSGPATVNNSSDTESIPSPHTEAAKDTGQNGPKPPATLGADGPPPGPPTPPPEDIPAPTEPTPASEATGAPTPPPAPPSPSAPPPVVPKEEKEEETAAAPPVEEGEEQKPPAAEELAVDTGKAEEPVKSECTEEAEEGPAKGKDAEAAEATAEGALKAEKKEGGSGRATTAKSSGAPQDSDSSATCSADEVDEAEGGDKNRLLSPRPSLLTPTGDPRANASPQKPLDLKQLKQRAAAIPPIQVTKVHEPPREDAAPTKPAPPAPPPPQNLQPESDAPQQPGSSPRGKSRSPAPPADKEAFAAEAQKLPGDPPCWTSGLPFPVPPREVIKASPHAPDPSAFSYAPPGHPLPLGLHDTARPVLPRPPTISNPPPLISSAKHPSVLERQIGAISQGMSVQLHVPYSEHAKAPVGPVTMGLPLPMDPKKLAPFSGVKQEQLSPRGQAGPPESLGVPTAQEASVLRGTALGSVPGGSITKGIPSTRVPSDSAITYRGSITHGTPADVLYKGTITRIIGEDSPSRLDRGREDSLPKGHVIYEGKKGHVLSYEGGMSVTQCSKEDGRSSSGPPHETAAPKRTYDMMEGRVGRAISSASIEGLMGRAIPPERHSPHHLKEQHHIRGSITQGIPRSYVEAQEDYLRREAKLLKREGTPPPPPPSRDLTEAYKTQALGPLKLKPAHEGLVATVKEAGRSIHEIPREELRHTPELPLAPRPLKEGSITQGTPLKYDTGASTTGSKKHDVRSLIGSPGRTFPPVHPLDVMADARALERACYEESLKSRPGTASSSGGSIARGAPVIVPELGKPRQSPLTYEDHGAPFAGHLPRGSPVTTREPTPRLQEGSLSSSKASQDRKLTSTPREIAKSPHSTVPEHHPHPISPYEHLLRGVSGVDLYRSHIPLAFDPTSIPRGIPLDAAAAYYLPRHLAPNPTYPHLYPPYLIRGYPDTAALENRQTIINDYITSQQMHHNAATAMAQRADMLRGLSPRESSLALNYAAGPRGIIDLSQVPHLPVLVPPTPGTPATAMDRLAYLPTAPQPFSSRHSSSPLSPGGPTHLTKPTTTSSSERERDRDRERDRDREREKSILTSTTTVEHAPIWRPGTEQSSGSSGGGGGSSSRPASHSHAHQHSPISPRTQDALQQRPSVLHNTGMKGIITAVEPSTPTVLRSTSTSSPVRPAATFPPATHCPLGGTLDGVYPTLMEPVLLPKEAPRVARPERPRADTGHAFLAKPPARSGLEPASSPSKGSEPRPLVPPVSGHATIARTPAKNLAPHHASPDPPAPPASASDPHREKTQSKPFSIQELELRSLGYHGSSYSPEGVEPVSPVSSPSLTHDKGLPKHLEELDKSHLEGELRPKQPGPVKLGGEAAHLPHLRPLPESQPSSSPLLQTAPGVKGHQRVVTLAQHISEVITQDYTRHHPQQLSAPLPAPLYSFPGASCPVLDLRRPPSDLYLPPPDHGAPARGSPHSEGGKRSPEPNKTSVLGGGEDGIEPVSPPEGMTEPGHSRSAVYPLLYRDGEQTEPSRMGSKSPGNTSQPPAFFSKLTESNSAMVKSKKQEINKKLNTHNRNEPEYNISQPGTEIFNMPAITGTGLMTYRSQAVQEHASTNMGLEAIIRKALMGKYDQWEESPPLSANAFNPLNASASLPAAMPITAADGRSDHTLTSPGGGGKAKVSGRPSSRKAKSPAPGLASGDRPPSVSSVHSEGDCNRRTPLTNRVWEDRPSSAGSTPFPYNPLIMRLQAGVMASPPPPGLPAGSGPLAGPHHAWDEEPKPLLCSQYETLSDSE

Histone deacetylase 8 = biological target: T1, Histone deacetylase 8 (Homo sapiens, UniProt Q9BY41); assay: Inhibition of recombinant HDAC8 (unknown origin) expressed in Escherichia coli using fluor de Lys(R) as substrate pretreated for 5 mins followed by substrate addition measured after 35 mins by fluorescence assay
T1 sequence (Q9BY41 whole entry): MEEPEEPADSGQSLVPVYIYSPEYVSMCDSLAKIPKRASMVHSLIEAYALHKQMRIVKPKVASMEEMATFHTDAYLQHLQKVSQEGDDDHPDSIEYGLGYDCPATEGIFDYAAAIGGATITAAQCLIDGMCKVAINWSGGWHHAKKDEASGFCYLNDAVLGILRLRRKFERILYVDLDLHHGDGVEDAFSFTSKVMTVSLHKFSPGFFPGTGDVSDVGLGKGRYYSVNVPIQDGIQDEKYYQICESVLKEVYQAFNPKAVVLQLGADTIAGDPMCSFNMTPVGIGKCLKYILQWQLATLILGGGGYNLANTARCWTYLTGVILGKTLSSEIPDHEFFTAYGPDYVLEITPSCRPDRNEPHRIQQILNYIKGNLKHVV

[2] = biological target: T2, Protein deacetylase HDAC6 (Homo sapiens) (UniProt Q9UBN7); assay: Inhibition of recombinant human HDAC6 at 10 uM using fluorogenic HDAC substrate 3 by fluorescence assay relative to control
T2 sequence (whole entry): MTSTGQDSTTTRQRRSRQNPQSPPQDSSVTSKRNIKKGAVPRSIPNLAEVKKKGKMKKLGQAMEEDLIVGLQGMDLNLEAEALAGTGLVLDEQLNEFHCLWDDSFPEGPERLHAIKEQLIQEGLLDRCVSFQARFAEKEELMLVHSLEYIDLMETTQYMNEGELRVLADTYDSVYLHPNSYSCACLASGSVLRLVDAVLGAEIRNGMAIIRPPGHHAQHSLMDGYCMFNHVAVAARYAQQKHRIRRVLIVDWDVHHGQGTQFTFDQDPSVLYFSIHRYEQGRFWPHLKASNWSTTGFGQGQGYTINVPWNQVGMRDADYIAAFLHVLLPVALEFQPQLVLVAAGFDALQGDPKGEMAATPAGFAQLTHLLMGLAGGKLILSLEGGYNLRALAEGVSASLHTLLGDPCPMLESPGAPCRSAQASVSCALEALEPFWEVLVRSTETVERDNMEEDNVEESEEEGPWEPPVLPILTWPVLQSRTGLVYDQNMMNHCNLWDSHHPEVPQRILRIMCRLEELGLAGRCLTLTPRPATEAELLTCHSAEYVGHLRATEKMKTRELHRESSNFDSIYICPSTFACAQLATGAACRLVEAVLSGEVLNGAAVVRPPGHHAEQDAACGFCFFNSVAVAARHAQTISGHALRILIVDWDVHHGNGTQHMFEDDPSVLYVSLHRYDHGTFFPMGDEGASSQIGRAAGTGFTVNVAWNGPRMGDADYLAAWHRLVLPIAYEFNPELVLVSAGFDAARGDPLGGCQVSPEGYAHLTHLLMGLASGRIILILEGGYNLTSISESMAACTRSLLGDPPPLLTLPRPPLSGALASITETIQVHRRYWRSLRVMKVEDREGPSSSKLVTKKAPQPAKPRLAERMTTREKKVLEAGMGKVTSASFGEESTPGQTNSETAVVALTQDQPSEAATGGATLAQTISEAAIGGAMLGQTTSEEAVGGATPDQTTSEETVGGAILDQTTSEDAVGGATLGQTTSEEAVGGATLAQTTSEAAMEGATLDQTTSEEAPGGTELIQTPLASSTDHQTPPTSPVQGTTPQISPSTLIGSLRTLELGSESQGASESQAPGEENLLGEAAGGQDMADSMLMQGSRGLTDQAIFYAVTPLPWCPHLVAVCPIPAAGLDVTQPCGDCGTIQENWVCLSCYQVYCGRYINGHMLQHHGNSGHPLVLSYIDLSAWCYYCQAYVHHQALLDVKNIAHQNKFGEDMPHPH
Outline: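 HDAC6 activity was measured with test compound at 10 μM and reported as percent inhibition. Values are mean ± standard deviation of at least two independent experiments, rounded to two significant figures.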

Homo sapiens [3] = species: Homo sapiens; assay: Selectivity ratio of IC50 for recombinant full-length human C-terminal FLAG-His-tagged HDAC1 expressed in baculovirus infected Sf9 insect cells to IC50 for recombinant HDAC8 (unknown origin) expressed in Escherichia coli
Homo sapiens [4] = species: Homo sapiens; assay: Selectivity ratio of IC50 for recombinant human full-length C-terminal His-tagged HDAC2 expressed in baculovirus infected Sf9 insect cells to IC50 for recombinant HDAC8 (unknown origin) expressed in Escherichia coli
Homo sapiens [5] = species: Homo sapiens; assay: Selectivity ratio of IC50 for recombinant human full-length C-terminal His-tagged HDAC3 (395 to 489 residues)/human NCOR2 expressed in baculovirus infected Sf9 insect cells to IC50 for recombinant HDAC8 (unknown origin) expressed in Escherichia coli
SH-SY5Y [6] = assay: Cytotoxicity against human SH-SY5Y cells expressing TP53 after 48 hrs by CellTiter96 AQueous one solution cell proliferation assay; format: functional, cell-based
Outline: (§1)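 Neuroblastoma cells were exposed to compound for 48 h and viability was read by MTS assay. Values are mean ± standard deviation of at least three independent experiments.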

IMR-5 [7] = assay: Cytotoxicity against human IMR5 cells expressing TP53 after 48 hrs by CellTiter96 AQueous one solution cell proliferation assay; format: functional, cell-based; conditions: IMR-5, 48 h; outline: as §1
SH-SY5Y [8] = assay: Inhibition of class 1 HDAC in human SH-SY5Y cells assessed as increase in acetylation of histone H3 at 0.1 to 10 uM after 24 hrs by Western blot analysis; format: cell-based
Outline: (§2)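 SH-SY5Y cells were treated with the stated concentrations for 24 h. Lysates were analysed by Western blot for acetylated histone H3 and acetylated α-tubulin.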

SH-SY5Y [9] = assay: Inhibition of class 2 HDAC in human SH-SY5Y cells assessed as increase in acetylation of alpha-tubulin at 0.1 to 10 uM after 24 hrs by Western blot analysis; format: cell-based; outline: as §2
SH-SY5Y [10] = assay: Cytotoxicity against human SH-SY5Y cells expressing TP53 by CellTiter96 AQueous one solution cell proliferation assay; format: functional, cell-based
IMR-5 [11] = assay: Cytotoxicity against human IMR5 cells expressing TP53 by CellTiter96 AQueous one solution cell proliferation assay; format: functional, cell-based
SK-N-AS = assay: Cytotoxicity against human SK-N-AS cells expressing TP53 mutation by CellTiter96 AQueous one solution cell proliferation assay; format: functional, cell-based
Kelly = assay: Cytotoxicity against human Kelly cells expressing TP53 mutation by CellTiter96 AQueous one solution cell proliferation assay; format: functional, cell-based
SH-SY5Y [12] = conditions: Homo sapiens, at 10 µM
SH-SY5Y [13] = conditions: Homo sapiens, at 10 µM; remark: listed apart in the source
SH-SY5Y [14] = assay: Cytotoxicity against human SH-SY5Y cells expressing TP53 at 10 uM supplemented with fresh medium containing compound every 3 days measured after 72 hrs by CellTiter96 AQueous one solution cell proliferation assay; format: functional, cell-based

Chain of Histone deacetylase 1 (Q13547 whole entry): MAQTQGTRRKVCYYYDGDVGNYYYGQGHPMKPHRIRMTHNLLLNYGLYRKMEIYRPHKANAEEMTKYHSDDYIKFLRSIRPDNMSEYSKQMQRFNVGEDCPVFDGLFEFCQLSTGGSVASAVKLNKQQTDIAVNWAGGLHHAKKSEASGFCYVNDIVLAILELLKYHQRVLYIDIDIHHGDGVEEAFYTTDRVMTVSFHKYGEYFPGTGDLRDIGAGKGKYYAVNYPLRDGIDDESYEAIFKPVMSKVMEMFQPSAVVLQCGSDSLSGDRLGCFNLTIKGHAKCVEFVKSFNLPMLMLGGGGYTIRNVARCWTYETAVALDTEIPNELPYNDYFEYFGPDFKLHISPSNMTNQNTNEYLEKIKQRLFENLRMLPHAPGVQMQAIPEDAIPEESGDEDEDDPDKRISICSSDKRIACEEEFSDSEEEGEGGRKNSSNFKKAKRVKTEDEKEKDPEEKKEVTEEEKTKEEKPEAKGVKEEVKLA

Compound	IC50 (Histone deacetylase 1) [µM]	IC50 (Histone deacetylase 2) [µM]	IC50 [1] [µM]	IC50 (Histone deacetylase 8) [µM]	inhibition [2] [%]	also measured
CC(C)(C)c1ccc(C2c3ccccc3CCN2CCC(=O)NO)cc1 (stereo not given)	18	29	29	0.48	30	
O=C(CCN1CCc2ccccc2C1c1ccccc1)NO (stereo not given)	4.4	40	10	0.95	35	
O=C(CCN1CCc2ccccc2C1)NO	57	> 100	98	19	31	
O=C(CCN1CCc2ccccc2C1C1CCCCC1)NO (stereo not given)	> 100	> 100	75	6.7	32	
COc1cccc(C2c3ccccc3CCN2CCC(=O)NO)c1 (stereo not given)	13	69	34	0.11	27	
O=C(CCCCCCNCc1ccccc1)NO	0.34	3.1	0.43	1.8		
O=C(CCCCN1CCc2ccccc2C1c1ccccc1)NO (stereo not given)	0.77	2.7	0.81	0.044	93	Ratio IC50 (Homo sapiens [3]): 18; Ratio IC50 (Homo sapiens [4]): 61; Ratio IC50 (Homo sapiens [5]): 18
O=C(CCN1CCc2ccccc2C1c1ccc(-c2ccccc2)cc1)NO (stereo not given)	7.3	47	38	0.055	39	Ratio IC50 (Homo sapiens [3]): 135; EC50 (SH-SY5Y [6]): 0.76 µM; EC50 (IMR-5 [7]): 5.8 µM; inhibition (SH-SY5Y [8]): inactive; inhibition (SH-SY5Y [9]): inactive
O=C(CCNCc1ccccc1)NO	50	> 100	72	> 100		
O=C(CCCCCCN(Cc1ccccc1)Cc1ccccc1)NO	1.1	2.7	1.1	4		
COc1ccc(Cn2ccc3ccc(C(=O)NO)cc32)cc1						Activity (SH-SY5Y [10]): Active; Activity (IMR-5 [11]): Active; Activity (SK-N-AS): Active; Activity (Kelly): Active; inhibition (SH-SY5Y [12]): inactive; inhibition (SH-SY5Y [13]): inactive
O=C(CCN1CCc2ccccc2C1c1ccc(C(F)(F)F)cc1)NO (stereo not given)	18	> 100	27	0.19	26	
O=C(CCCCCCN1CCc2ccccc2C1)NO	0.098	0.33	0.097	1.9	97	
O=C(CCCCN(Cc1ccccc1)Cc1ccccc1)NO	1.8	5.4	1.4	1.9		
O=C(CCN1CCc2ccccc2C1c1ccc2ccccc2c1)NO (stereo not given)	2.4	13	3.4	0.39	74	
O=C(CN1CCc2ccccc2C1c1ccccc1)NO (stereo not given)	> 100	> 100	> 100	19	17	
COc1ccc(C2c3ccccc3CCN2CCC(=O)NO)cc1 (stereo not given)	27	> 100	> 100	0.082	21	Ratio IC50 (Homo sapiens [3]): 330; Activity (SH-SY5Y [14]): Active; inhibition (SH-SY5Y [8]): inactive; inhibition (SH-SY5Y [9]): inactive
CCOc1ccc(C2c3ccccc3CCN2CCC(=O)NO)cc1 (stereo not given)	24	99	> 100	0.21	5.7	
O=C(CCCCNCc1ccccc1)NO	14	58	22	10		
O=C(CCN(Cc1ccccc1)Cc1ccccc1)NO	33	> 100	52	1.4		Ratio IC50 (Homo sapiens [3]): 24; Ratio IC50 (Homo sapiens [4]): > 71; Ratio IC50 (Homo sapiens [5]): 37
O=C(CCN1CCc2ccccc2C1c1cccc(C(F)(F)F)c1)NO (stereo not given)	37	> 100	> 100	0.34	17	
